Data: ChEMBL document CHEMBL1133630, “Chemical synthesis and pharmacology of 6- and 7-hydroxylated 2-carbomethoxy-3-(p-tolyl)tropanes: antagonism of cocaine's locomotor stimulant effects” (J Med Chem, 2000)

How the values were obtained:
Rattus norvegicus [1] = species: Rattus norvegicus; test: To inhibit high affinity uptake of [3H]NE into nerve endings (synaptosomes) prepared from various regions of the rat brain.; assay type: functional
Procedure, shortened: (§1)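 Radiolabelled monoamine uptake inhibition. Six drug concentrations, each in triplicate, chosen from preliminary screens to bracket the approximate IC50.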

Rattus norvegicus [2] = species: Rattus norvegicus; test: To inhibit high affinity uptake of [3H]5-HT into nerve endings (synaptosomes) prepared from various regions of the rat brain.; assay type: functional; procedure, shortened: as §1
[3] = target: T1, Sodium-dependent dopamine transporter (Rattus norvegicus, UniProt P23977); test: Inhibition of [3H]mazindol binding to dopamine transporter of rat striatal membranes.; assay type: cell membranes, Membrane
T1 sequence (P23977 whole entry): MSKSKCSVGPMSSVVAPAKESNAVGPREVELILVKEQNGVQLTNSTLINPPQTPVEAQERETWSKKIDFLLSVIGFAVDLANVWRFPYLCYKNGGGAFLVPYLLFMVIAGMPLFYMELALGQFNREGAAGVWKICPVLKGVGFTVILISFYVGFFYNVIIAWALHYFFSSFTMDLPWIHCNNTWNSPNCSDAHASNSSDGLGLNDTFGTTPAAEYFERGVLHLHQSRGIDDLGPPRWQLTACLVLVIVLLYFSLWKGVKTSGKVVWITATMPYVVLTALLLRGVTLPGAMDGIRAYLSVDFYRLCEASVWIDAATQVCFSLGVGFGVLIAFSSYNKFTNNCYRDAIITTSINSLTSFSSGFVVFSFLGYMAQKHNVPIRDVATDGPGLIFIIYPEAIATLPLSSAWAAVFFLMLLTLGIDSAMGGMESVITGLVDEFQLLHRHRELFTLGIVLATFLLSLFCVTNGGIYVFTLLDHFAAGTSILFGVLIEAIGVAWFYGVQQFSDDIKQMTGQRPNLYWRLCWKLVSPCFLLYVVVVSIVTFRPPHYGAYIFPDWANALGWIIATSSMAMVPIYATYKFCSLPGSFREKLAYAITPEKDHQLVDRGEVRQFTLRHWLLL

[4] = target: T1, Sodium-dependent dopamine transporter; test: Inhibition of high affinity uptake of [3H]dopamine into nerve endings (synaptosomes) prepared from various regions of the rat brain.; assay type: subcellular; procedure, shortened: as §1
Rattus norvegicus [5] = species: Rattus norvegicus; test: To inhibit high affinity uptake of [3H]dopamine (DA) into nerve endings (synaptosomes) prepared from various regions of the rat brain.; assay type: functional; procedure, shortened: as §1

Work on `COC(=O)[C@@H]1C2C[C@H](O)[C@H](C[C@@H]1c1ccc(C)cc1)N2C` yielded a Ki (Rattus norvegicus [1]) of 154 nM and a Ki (Rattus norvegicus [2]) of 6700 nM.

In the case of `COC(=O)[C@H]1C2[C@@H](O)C[C@H](C[C@H]1c1ccc(C)cc1)N2C` (stereo in doubt; 19b), the Ki [3] is reported as 540 nM and the Ki [4] is reported as 676 nM.

With `COC(=O)[C@H]1C2C(O)C[C@H](C[C@@H]1c1ccc(C)cc1)N2C` (stereo partly drawn) the Ki [3] was 2900 nM, the Ki (Rattus norvegicus [1]) was 1000 nM and the Ki [4] was 5600 nM. For the same molecule, the Ki (Rattus norvegicus [2]) was 3000 nM.

With `COC(=O)[C@H]1[C@@H](OC(=O)c2ccccc2)C[C@@H]2CC[C@H]1N2C` [COCAINE] the Ki (Rattus norvegicus [1]) was 108 nM and the Ki (Rattus norvegicus [2]) was 155 nM.

Work on `COC(=O)[C@H]1C2[C@@H](O)C[C@H](C[C@H]1c1ccc(C)cc1)N2C` (stereo in doubt; 14b) yielded a Ki [3] of 1400 nM, a Ki (Rattus norvegicus [1]) of 300 nM and a Ki [4] of 2900 nM. For the same molecule, the Ki (Rattus norvegicus [2]) was > 100000 nM.

`COC(=O)[C@@H]1C2C(O)C[C@H](C[C@@H]1c1ccc(C)cc1)N2C` (stereo partly drawn) was tested, and the Ki [3] was 25.2 nM, the Ki (Rattus norvegicus [1]) was 44.7 nM and the Ki [4] was 39.2 nM. It also gave a Ki (Rattus norvegicus [2]) of 581 nM.

Work on `COC(=O)[C@@H]1C2CC[C@H](C[C@@H]1c1ccccc1)N2C` yielded a Ki [3] of 89.4 nM, a Ki (Rattus norvegicus [1]) of 37.2 nM and a Ki (Rattus norvegicus [2]) of 173 nM.

With `CCCC1C2CC[C@H](C[C@@H]1c1ccc(C)cc1)N2C` (stereo partly drawn) the Ki [3] was 21 nM, the Ki (Rattus norvegicus [1]) was 6.3 nM and the Ki [4] was 51.8 nM. The Ki (Rattus norvegicus [2]) was 80.2 nM.

`COC(=O)[C@H]1C2[C@H](O)C[C@H](C[C@H]1c1ccc(C)cc1)N2C` was tested, and the Ki [3] was 135 nM and the Ki (Rattus norvegicus [1]) was 60.9 nM.

In the case of `Cc1ccc(C2C[C@H]3CC4OC(=O)C2C4N3C)cc1` (stereo partly drawn), the Ki (Rattus norvegicus [5]) is reported as 25 µM.
